Source: ChEMBL document CHEMBL1144233 (Bioorg Med Chem Lett, 2008)
Active and inactive are the calls of the source. The calls are words filed in the database; no cut-off is given here.

Tests used:
[1] = molecular target: T1, Metabotropic glutamate receptor 4 (Homo sapiens, UniProt Q14833); experiment: Activity at human mGluR4 expressed in CHO cells assessed as fold potentiation of glutamate-induced calcium flux at 30 uM by fluorescence assay relative to control
Target sequence in this assay (Q14833 whole entry, looked up): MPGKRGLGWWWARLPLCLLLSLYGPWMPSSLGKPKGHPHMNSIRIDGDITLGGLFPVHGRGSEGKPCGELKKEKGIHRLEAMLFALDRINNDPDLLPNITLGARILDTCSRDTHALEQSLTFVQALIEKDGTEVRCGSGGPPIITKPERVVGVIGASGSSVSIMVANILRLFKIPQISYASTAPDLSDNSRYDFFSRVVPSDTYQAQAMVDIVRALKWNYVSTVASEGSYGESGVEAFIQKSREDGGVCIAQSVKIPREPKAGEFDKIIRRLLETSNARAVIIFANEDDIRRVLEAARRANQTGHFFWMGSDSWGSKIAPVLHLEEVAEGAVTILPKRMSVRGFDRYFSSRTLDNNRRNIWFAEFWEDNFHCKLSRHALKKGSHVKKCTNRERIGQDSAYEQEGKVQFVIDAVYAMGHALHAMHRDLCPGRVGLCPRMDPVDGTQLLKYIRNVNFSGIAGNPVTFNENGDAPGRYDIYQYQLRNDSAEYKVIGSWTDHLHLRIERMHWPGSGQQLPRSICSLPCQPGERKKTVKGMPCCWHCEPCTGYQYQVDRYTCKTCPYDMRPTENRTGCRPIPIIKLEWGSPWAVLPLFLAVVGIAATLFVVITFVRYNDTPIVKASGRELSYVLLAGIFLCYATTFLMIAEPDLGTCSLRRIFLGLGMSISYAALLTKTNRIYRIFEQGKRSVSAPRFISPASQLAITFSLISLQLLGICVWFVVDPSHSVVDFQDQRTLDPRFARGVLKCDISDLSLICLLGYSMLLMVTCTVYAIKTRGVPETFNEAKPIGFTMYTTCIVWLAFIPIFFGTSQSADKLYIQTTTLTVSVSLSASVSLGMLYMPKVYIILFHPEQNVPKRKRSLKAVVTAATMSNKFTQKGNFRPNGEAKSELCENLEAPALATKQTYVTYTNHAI

[2] = molecular target: Metabotropic glutamate receptor 1 (Rattus norvegicus) (UniProt P23385); experiment: (§1) Antagonist activity at rat mGluR1 expressed in Syrian golden hamster BHK cells assessed as […] of glutamate-induced calcium flux by fluorescence assay; assay type: functional, cell-based; parameters: scale not given: the % may be the effect or the level left
[3] = molecular target: T1, Metabotropic glutamate receptor 4; experiment: Activity at human mGluR4 expressed in CHO coexpressing Gqi5 assessed as potentiation of glutamate-induced calcium flux by fluorescence assay; assay type: functional
Outline: (§2)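 CHO cells stably co-expressing human mGluR4 and chimeric Gqi5, plated 30,000 cells/well in assay medium (DMEM, 10% dialyzed FBS, 20 mM HEPES) and grown overnight at 37 °C, 5% CO₂. Loaded with 1 µM Fluo-4AM in HBSS/20 mM HEPES/2.5 mM probenecid for 45 min at 37 °C.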
Target sequence in this assay (Q14833 whole entry): as the sequence (Q14833 whole entry, looked up) above

[4] = molecular target: Metabotropic glutamate receptor 1 (Rattus norvegicus, UniProt P23385); experiment: as §1; assay type: functional, cell-based
[5] = molecular target: T1, Metabotropic glutamate receptor 4; experiment: Activity at human mGluR4 expressed in CHO coexpressing Gqi5 assessed as potentiation of calcium flux by fluorescence assay in absence of glutamate; assay type: functional
Outline: as §2
Target sequence in this assay (Q14833 whole entry): as the sequence (Q14833 whole entry, looked up) above

Metabotropic glutamate receptor 1 (Rattus norvegicus), sequence (P23385 19-1199 limits assumed): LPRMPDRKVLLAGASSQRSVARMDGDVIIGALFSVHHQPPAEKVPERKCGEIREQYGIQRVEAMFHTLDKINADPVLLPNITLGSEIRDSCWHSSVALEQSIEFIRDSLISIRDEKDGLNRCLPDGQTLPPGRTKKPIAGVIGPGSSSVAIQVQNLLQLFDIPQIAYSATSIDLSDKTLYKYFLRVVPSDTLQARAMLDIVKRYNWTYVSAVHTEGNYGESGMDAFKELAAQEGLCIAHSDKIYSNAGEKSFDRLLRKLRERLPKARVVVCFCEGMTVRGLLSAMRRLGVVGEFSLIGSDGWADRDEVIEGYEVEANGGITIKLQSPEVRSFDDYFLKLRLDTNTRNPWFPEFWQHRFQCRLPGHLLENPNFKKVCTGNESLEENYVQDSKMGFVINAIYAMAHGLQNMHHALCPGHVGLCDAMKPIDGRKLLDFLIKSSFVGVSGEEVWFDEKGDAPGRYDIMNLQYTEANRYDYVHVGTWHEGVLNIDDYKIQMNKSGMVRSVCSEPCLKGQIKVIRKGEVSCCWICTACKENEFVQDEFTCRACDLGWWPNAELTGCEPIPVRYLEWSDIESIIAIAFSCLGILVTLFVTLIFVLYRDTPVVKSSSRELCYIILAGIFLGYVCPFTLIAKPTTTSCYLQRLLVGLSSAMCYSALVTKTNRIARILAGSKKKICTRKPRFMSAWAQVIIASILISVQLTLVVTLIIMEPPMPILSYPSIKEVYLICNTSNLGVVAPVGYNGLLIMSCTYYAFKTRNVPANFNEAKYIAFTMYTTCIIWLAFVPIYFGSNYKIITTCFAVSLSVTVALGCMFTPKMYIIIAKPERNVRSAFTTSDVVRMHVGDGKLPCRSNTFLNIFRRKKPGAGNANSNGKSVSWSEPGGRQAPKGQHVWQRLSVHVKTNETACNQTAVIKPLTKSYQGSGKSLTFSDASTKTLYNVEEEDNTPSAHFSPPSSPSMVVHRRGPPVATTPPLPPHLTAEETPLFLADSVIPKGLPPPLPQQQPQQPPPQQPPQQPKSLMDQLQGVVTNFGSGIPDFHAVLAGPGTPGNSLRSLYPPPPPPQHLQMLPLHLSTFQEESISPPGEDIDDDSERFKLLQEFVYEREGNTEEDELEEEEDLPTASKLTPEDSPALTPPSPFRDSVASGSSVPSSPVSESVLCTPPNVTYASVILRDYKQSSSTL
Metabotropic glutamate receptor 1, sequence (P23385 whole entry): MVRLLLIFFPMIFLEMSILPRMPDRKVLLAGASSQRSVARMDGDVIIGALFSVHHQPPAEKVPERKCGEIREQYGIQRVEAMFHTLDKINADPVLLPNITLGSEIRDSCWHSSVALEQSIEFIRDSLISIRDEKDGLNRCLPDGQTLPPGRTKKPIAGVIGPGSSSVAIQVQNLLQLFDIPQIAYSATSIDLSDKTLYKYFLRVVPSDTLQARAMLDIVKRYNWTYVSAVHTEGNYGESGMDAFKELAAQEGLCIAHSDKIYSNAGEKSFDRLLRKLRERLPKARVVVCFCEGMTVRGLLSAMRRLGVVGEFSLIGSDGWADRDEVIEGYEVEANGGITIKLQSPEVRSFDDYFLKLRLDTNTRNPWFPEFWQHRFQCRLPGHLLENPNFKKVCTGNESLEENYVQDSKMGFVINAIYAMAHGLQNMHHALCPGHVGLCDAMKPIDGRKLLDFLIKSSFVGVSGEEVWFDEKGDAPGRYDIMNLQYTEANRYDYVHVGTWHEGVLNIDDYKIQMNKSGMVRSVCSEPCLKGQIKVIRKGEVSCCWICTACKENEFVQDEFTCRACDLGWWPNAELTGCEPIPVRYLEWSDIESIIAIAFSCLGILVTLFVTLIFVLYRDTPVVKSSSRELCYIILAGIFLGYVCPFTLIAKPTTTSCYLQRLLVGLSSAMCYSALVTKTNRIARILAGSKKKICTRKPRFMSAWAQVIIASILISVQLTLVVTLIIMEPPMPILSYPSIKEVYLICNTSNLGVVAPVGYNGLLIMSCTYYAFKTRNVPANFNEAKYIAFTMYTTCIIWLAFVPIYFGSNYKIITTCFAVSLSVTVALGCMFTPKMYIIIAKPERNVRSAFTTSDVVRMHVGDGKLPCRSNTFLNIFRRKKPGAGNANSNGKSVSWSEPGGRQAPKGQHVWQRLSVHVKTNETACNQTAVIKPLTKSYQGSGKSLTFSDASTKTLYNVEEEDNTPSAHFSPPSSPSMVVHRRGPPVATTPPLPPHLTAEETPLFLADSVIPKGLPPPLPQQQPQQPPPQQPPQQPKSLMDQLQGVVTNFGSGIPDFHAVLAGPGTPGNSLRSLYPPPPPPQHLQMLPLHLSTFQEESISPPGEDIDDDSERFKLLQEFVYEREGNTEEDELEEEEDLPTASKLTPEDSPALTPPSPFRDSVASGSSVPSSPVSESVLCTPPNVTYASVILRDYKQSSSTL

fold change (FC) [1]	Compound	further results
9.9	Cc1ccc(-n2ncc3c(N4CCCC(C(F)(F)F)C4)ncnc32)c(C)c1 (centres undefined)	
2.4	Cc1ccc(-n2ncc3c(N4CCC(n5c(=O)[nH]c6ccccc65)CC4)ncnc32)c(C)c1	
	O=C(Nc1ccccc1)[C@]12C[C@H]1/C(=N\O)c1ccccc1O2	Activity [2]: 30%
2.7	CC1CCCN(c2ncnc3c2cnn3-c2ccccc2Cl)C1 (centres undefined)	
3.5	Cc1ccc(-n2ncc3c(N4CC(C)OC(C)C4)ncnc32)c(C)c1 (centres undefined)	
11.8	Cc1ccc(-n2ncc3c(N4CCCC(C)C4)ncnc32)c(C)c1 (centres undefined)	EC50 [3]: 4.6 µM; IC50 [4]: 2.6 µM; Activity [5]: inactive
